Common to all, as to assay type: functional, organism-based
Assay [1] concerns Mycobacterium tuberculosis. Put plainly: Antibacterial activity against Mycobacterium tuberculosis containing pncA gene with C deletion at nt 99 assessed as at 100 mg/liter. The essentials:
(§1)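 Clinical M. tuberculosis isolates first grown on Löwenstein-Jensen medium 3 to 4 weeks at 37°C. Radiometric BACTEC 460 test in acidified PZA test medium. Inoculum: ~McFarland 1 suspension grown in 12B medium until growth index (GI) >300. Paired vials per strain: drug-free control and PZA 100 mg/liter. Read when control GI reached 200. Resistant if PZA-vial GI >11% of control GI, susceptible if <9%.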

For assay [2], the system named is Mycobacterium tuberculosis. As to the kind of experiment: (§2) Antibacterial activity against Mycobacterium tuberculosis containing wild type PZase assessed as at 100 mg/liter. The essentials: as §1
The subject of assay [3] is Mycobacterium tuberculosis. The description is as §2. The procedure, abridged: as §1
The source holds these as a separate data set.

Molecules are shown by their SMILES. The source made the active and inactive calls. The calls are words filed in the database; no cut-off is given here.

For `NC(=O)c1cnccn1`, the outcome in assay [1] and in assay [2] was inactive. Moreover, the result in assay [3] was Active.

These data come from ChEMBL document CHEMBL1255334.
